Experimental data published in ChEMBL document CHEMBL4138113, “Novel propanamides as fatty acid amide hydrolase inhibitors” (Eur J Med Chem, 2017).
Active and inactive are the calls of the source. No cut-off for these calls is given here.

Experiments:
[1] = biological target: T1, Prostaglandin G/H synthase 1 (Ovis aries) (UniProt P05979); test: Inhibition of recombinant ovine COX1 at 100 uM using arachidonic acid as substrate after 5 mins
T1 sequence (whole entry): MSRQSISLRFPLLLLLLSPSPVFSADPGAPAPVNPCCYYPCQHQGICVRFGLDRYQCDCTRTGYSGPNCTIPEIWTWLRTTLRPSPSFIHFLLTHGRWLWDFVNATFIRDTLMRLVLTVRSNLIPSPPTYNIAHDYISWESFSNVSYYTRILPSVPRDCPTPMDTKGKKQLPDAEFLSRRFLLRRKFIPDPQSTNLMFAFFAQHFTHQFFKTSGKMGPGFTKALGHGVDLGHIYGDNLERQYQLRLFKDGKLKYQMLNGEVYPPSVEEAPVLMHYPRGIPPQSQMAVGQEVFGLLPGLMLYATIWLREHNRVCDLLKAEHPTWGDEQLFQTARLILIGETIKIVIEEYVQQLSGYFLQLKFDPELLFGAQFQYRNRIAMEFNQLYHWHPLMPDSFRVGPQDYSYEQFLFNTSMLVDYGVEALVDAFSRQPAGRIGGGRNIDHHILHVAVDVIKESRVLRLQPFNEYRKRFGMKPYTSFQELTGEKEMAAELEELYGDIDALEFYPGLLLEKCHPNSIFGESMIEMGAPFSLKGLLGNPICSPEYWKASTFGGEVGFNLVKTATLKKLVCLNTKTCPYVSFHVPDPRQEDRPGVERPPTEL
Summary of the method: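 Oxygen-electrode assay at room temperature in 0.1 M Tris-HCl, pH 7.4, with 1 µM haematin, 2 mM phenol, 5 mM EDTA and 10 µM (final) arachidonic acid or 2-AG. Compound in EtOH was added and a 5 min baseline recorded. The reaction was started with ovine COX-1 or human recombinant COX-2 (200 U), and oxygen consumption was read in 10 s blocks. Means ± SEM, n = 3-4.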

[2] = biological target: T2, Fatty-acid amide hydrolase 1 (Rattus norvegicus) (UniProt P97612); test: Reversible inhibition of rat brain FAAH at 0.03 to 1 uM using [3H]AEA as substrate preincubated for 60 mins followed by 20 fold compound dilution and subsequent substrate addition by liquid scintillation counting analysis
T2 sequence (whole entry): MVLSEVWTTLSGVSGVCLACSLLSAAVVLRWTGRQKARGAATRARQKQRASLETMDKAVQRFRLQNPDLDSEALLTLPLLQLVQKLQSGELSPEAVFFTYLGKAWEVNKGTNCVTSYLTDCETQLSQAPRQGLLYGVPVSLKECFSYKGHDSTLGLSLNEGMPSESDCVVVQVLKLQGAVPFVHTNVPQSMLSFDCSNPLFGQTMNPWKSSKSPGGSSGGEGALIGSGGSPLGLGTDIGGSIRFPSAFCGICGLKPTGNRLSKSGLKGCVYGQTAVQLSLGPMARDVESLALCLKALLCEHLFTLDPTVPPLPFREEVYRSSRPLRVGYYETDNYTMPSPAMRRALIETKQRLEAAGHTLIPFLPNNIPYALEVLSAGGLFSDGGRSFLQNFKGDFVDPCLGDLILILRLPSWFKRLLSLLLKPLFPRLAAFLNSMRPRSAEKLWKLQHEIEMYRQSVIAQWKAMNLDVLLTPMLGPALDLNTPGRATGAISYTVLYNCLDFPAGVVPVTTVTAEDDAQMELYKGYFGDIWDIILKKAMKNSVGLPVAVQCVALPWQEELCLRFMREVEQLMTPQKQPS
Summary of the method: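 Rat brain homogenate at 20-fold normal strength was preincubated with vehicle or compound for 60 min, then diluted 20-fold and assayed with [3H]AEA for 10 min at 37 °C. In parallel, compound was added to vehicle-preincubated aliquots at the post-dilution free concentrations and at the undiluted final concentrations. Tritium was counted after charcoal separation.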

[3] = biological target: T2, Fatty-acid amide hydrolase 1 (Rattus norvegicus); test: Inhibition of rat brain FAAH using [3H]AEA as substrate after 10 mins in presence of N-(3-Methylpyridin-2-yl)-2-(4-((2-(trifluoromethyl)pyridin-4-yl)amino)phenyl)propanamide by liquid scintillation counting analysis
Summary of the method: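 Rat (Wistar or Sprague-Dawley) brain homogenate without cerebella, washed and pre-incubated 15 min at 37 °C to clear endogenous substrate. Compound (in ethanol or DMSO) was mixed with 1 µg protein on ice in 10 mM Tris-HCl, 1 mM EDTA, pH 7.4. Reaction used 0.5 µM [3H]AEA with fatty acid-free BSA for 10 min at 37 °C. It was stopped with charcoal/HCl, and supernatant tritium was counted. ≥5 half-log concentrations, ≥3 experiments; maximum inhibition = 100 − fitted bottom.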

[4] = species on record: Homo sapiens; test: Selectivity ratio of IC50 for FAAH T488A mutant (unknown origin) expressed in human HeLa cells after 2 hrs to IC50 for FAAH (unknown origin) expressed in human HeLa cells transfected with empty vector after 2 hrs; assay type: cell-based

Row | Structure (SMILES) | inhibition [1] | inhibition [2] | inhibition [3] | Ratio IC50 [4]
1 | CC(C(=O)Nc1ncccc1Cl)c1ccc(Nc2ccnc(C(F)(F)F)c2)cc1 (centres undefined) | Active | Active | Active | –
2 | Cc1cccnc1NC(=O)C(C)c1ccc(Nc2ccnc(C(F)(F)F)c2)cc1 (centres undefined) | – | – | – | 3.8
